In brackets after ≈: the same amount, converted by molar mass.
Legend:
2B37v1 [1] = molecular target: T1, 2B37v1 (Neotoma lepida, UniProt J7EWE1); details: read-out: (+)-α-pinene spectral binding KS; enzyme 2B37v1; 25 °C
[2] = ref Sridhar et al., 2012; cited from earlier work
2B36v1 [3] = molecular target: T2, 2B36v1 (Neotoma lepida, UniProt J7EWE5); details: read-out: (+)-α-pinene spectral binding KS; enzyme 2B36v1; 25 °C
2B37v2 [4] = molecular target: T3, 2B37v2 (Neotoma lepida, UniProt J9JD75); details: read-out: (+)-α-pinene spectral binding KS; enzyme 2B37v2; 25 °C
rat 2B1 [5] = molecular target: T4, rat 2B1 (Rattus norvegicus, UniProt P00176, E2A/G22K/H23K/K25S/N29K/P24T/R27K); assay type: binding
T4 sequence (P00176 with tags, fused parts or gaps limits assumed): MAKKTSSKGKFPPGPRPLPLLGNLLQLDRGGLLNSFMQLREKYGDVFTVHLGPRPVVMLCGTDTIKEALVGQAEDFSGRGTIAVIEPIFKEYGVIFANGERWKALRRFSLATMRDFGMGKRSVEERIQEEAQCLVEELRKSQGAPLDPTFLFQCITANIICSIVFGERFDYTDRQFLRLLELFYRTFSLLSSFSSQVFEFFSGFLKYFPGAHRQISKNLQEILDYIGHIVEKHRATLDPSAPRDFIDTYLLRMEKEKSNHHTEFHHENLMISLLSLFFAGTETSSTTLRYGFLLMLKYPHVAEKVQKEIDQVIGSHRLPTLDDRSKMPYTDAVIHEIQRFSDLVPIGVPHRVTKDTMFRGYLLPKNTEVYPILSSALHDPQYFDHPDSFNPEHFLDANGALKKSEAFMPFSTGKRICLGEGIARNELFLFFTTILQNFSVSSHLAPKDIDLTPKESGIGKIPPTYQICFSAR

2B35v1 [6] = molecular target: T5, 2B35v1 (Neotoma lepida, UniProt J7EVA5); details: read-out: (+)-α-pinene spectral binding KS; enzyme 2B35v1; 25 °C
T5 sequence (J7EVA5 22-491): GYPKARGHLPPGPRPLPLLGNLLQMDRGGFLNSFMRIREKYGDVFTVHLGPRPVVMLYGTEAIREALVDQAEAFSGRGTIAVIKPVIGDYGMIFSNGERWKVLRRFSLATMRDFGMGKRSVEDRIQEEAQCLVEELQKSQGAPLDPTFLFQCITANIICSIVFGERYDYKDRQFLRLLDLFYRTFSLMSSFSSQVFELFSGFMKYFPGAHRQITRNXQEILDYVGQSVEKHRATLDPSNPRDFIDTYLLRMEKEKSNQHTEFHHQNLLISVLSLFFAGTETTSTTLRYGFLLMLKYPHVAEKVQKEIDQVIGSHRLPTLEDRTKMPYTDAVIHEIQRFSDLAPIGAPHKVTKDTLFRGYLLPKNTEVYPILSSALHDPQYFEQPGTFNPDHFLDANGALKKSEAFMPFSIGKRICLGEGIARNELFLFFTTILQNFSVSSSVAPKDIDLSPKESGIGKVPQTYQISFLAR

human 2B6 = details: ref Talakad et al., 2009; cited from earlier work
2B37v1 K262R [7] = molecular target: T6, 2B37v1 K262R (Neotoma lepida, UniProt J7EWE1, K262R, form not given); test: 7-BR O-debenzylation, reconstituted system; assay type: biochemical; details: enzyme 2B37v1 K262R
2B35v1 [8] = molecular target: T5, 2B35v1; test: 7-BR O-debenzylation, reconstituted system; assay type: biochemical; details: substrate 7-BR; enzyme 2B35v1
Procedure, shortened: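 Same His4-tagged enzyme and purification, and same reconstituted system (P450:rat reductase:rat b5 1:4:2). 7-BR 0–10 μM in 50 mM HEPES pH 7.4, 15 mM MgCl2. NADPH 1 mM final started the reaction, 10 min at 37 °C, then methanol quench. Resorufin read at ex 550/em 580 nm, calibrated daily with 0–2 μM resorufin. Steady-state parameters from Michaelis-Menten regression.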

[9] = Solubility limit in aqueous solutions; assay type: physicochemical
rat 2B1 [10] = molecular target: rat 2B1 (Rattus norvegicus, UniProt P00176, E2A/G22K/H23K/K25S/N29K/P24T/R27K); test: 7-BR O-debenzylation, reconstituted system; assay type: biochemical; details: enzyme 2B1
2B37v2 V480L [11] = molecular target: T7, 2B37v2 V480L (Neotoma lepida, UniProt J9JD75, V480L, form not given); test: 7-BR O-debenzylation, reconstituted system; assay type: biochemical; details: enzyme 2B37v2 V480L
2B37v1 [12] = molecular target: T1, 2B37v1; test: 7-BR O-debenzylation, reconstituted system; assay type: biochemical; details: enzyme 2B37v1
2B37v2 [13] = molecular target: T3, 2B37v2; test: 7-BR O-debenzylation, reconstituted system; assay type: biochemical; details: enzyme 2B37v2
2B37v2 V114I [14] = molecular target: T8, 2B37v2 V114I (Neotoma lepida, UniProt J9JD75, V114I, form not given); test: 7-BR O-debenzylation, reconstituted system; assay type: biochemical; details: enzyme 2B37v2 V114I
2B37v2 R262K [15] = molecular target: T9, 2B37v2 R262K (Neotoma lepida, UniProt J9JD75, R262K, form not given); test: 7-BR O-debenzylation, reconstituted system; assay type: biochemical; details: enzyme 2B37v2 R262K
2B36v1 [16] = molecular target: T2, 2B36v1; test: 7-BR O-debenzylation, reconstituted system; assay type: biochemical
2B35v1 [17] = molecular target: T5, 2B35v1; test: 7-EFC O-deethylation, reconstituted system; assay type: biochemical; details: substrate 7-EFC; enzyme 2B35v1
Procedure, shortened: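 Enzyme with C-terminal His4 tag, expressed in TOPP3 cells and purified on Ni-NTA then CM-Sepharose. Reconstituted with rat NADPH-P450 reductase and rat cytochrome b5 (P450:reductase:b5 1:4:2). 7-EFC 0–150 μM in 50 mM HEPES pH 7.4, 15 mM MgCl2. Started with 1 mM NADPH, 10 min at 37 °C, quenched with ice-cold acetonitrile, diluted into 0.1 M Tris pH 9.0. 7-HFC read at ex 410/em 510 nm, calibrated daily with 0–2 μM HFC. Michaelis-Menten fit.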

2B37v1 K262R [18] = molecular target: T6, 2B37v1 K262R; test: 7-EFC O-deethylation, reconstituted system; assay type: biochemical
2B37v2 R262K [19] = molecular target: T9, 2B37v2 R262K; test: 7-EFC O-deethylation, reconstituted system; assay type: biochemical
2B37v2 [20] = molecular target: T3, 2B37v2; test: 7-EFC O-deethylation, reconstituted system; assay type: biochemical
2B37v2 V114I/V480L = 2B37v2 V114I/V480L (Neotoma lepida, UniProt J9JD75, V114I/V480L, form not given); test: 7-EFC O-deethylation, reconstituted system; assay type: biochemical; details: enzyme 2B37v2 V114I/V480L
2B37v2 V114I [21] = molecular target: T8, 2B37v2 V114I; test: 7-EFC O-deethylation, reconstituted system; assay type: biochemical; details: enzyme 2B37v2 V114I
2B37v1 [22] = molecular target: T1, 2B37v1; test: 7-EFC O-deethylation, reconstituted system; assay type: biochemical
2B36v1 [23] = molecular target: T2, 2B36v1; test: 7-EFC O-deethylation, reconstituted system; assay type: biochemical; details: enzyme 2B36v1
2B37v2 V480L [24] = molecular target: T7, 2B37v2 V480L; test: 7-EFC O-deethylation, reconstituted system; assay type: biochemical; details: enzyme 2B37v2 V480L
[25] = system: CCOc1ccc2c(C(F)(F)F)cc(=O)oc2c1; test: 7-EFC O-deethylation, reconstituted system; assay type: biochemical, rat; details: other: enzyme 2B1; 37.0 °C
[26] = read-out: 7-BR O-debenzylation KM
[27] = read-out: 7-EFC O-deethylation KM

Compound: (+)-α-pinene
- Kd (2B37v1 [1]): 9330 ± 760 nM
- log P [2]: 4.44
- Kd (2B36v1 [3]): 580 ± 40 nM
- Kd (2B37v2 [4]): 910 ± 70 nM
- (+)-α-pinene spectral binding %HSP450 Max Δ (rat 2B1 [5]; maximum change in high-spin P450 content, enzyme 2B1): 48.7 ± 1.3%
- difference spectra type induced (rat 2B1 [5]; peak ~388 nm, trough ~420 nm, represented with 2B1, seen with each enzyme): Type I
- Kd (rat 2B1 [5]; read-out: (+)-α-pinene spectral binding KS, enzyme 2B1, 25 °C): 870 ± 80 nM
- Kd (2B35v1 [6]): 1270 ± 490 nM

Compound: CN[C@H]1CC[C@@H](c2ccc(Cl)c(Cl)c2)c2ccccc21 [sertraline]
- maximal increase in HSP450 content upon binding (human 2B6): 0.8%

Compound: O=c1ccc2nc3ccc(OCc4ccccc4)cc3oc-2c1 [7-BR, 7-benzyloxyresorufin]
- 7-BR O-debenzylation kcat (2B37v1 K262R [7]): 0.15 ± 0.07 min^−^1
- Km (2B37v1 K262R [7]; [26]): 8.1 ± 0.7 µM
- O-dealkylation products (2B35v1 [8]): not detected
- solubility [9]: ~10 µM (≈ 3.03 µg/mL)
- 7-BR O-debenzylation kcat (rat 2B1 [10]): ~ 4.5 min^−^1
- 7-BR O-debenzylation kcat (2B37v2 V480L [11]): 0.47 ± 0.08 min^−^1
- Km (2B37v2 V480L [11]; [26]): 4.5 ± 0.7 µM
- 7-BR O-debenzylation kcat (2B37v1 [12]): 0.16 ± 0.04 min^−^1
- Km (2B37v1 [12]; [26]): 7.2 ± 0.6 µM
- 7-BR O-debenzylation kcat (2B37v2 [13]): 0.25 ± 0.06 min^−^1
- Km (2B37v2 [13]; [26]): 9.5 ± 0.5 µM
- 7-BR O-debenzylation kcat (2B37v2 V114I [14]): 0.13 ± 0.01 min^−^1
- Km (2B37v2 V114I [14]; [26]): 5.7 ± 1 µM
- 7-BR O-debenzylation kcat (2B37v2 R262K [15]): 0.18 ± 0.05 min^−^1
- Km (2B37v2 R262K [15]; [26]): 9.2 ± 0.7 µM
- efficiency for 7-BR O-debenzylation relative to 2B1 (2B36v1 [16]; 2B36v1 as fraction of 2B1): 1/40
- 7-BR O-debenzylation kcat (2B36v1 [16]; enzyme 2B36v1): 0.10 ± 0.03 min^−^1
- Km (2B36v1 [16]; read-out: 7-BR O-debenzylation KM, enzyme 2B36v1): 1.7 ± 0.3 µM

Compound: CCOc1ccc2c(C(F)(F)F)cc(=O)oc2c1 [7-EFC, 7-ethoxy-4-(trifluoromethyl)coumarin]
- O-dealkylation products (2B35v1 [17]): not detected
- decrease in 7-EFC kcat (2B37v1 K262R [18]; 2B37v1 K262R vs 2B37v1): ~ 45%
- reduction of 7-EFC catalytic efficiency (2B37v1 K262R [18]; 2B37v1 K262R vs 2B37v1): ~ 35%
- 7-EFC O-deethylation kcat (2B37v1 K262R [18]; enzyme 2B37v1 K262R): 5.4 ± 0.2 min^−^1
- Km (2B37v1 K262R [18]; read-out: 7-EFC O-deethylation KM, enzyme 2B37v1 K262R): 19 ± 2.3 µM
- decrease in 7-EFC catalytic efficiency (2B37v2 R262K [19]; 2B37v2 R262K vs 2B37v2): 85%
- 7-EFC O-deethylation kcat (2B37v2 R262K [19]; enzyme 2B37v2 R262K): 2.0 ± 0.1 min^−^1
- Km (2B37v2 R262K [19]; read-out: 7-EFC O-deethylation KM, enzyme 2B37v2 R262K): 20.3 ± 2.8 µM
- kcat for 7-EFC-O-deethylation greater than that of 2B1 (2B37v2 [20]; 2B37v2 vs 2B1): 2 fold
- 7-EFC O-deethylation kcat (2B37v2 [20]; enzyme 2B37v2): 14.5 ± 8.3 min^−^1
- Km (2B37v2 [20]; read-out: 7-EFC O-deethylation KM, enzyme 2B37v2): 20 ± 4.2 µM
- 7-EFC O-deethylation kcat (2B37v2 V114I/V480L): 20.8 ± 2.8 min^−^1
- Km (2B37v2 V114I/V480L; [27]): 32.5 ± 4.4 µM
- 7-EFC O-deethylation kcat (2B37v2 V114I [21]): 6.3 ± 1.9 min^−^1
- Km (2B37v2 V114I [21]; [27]): 120 ± 2 µM
- 7-EFC KM lower than 2B1 (2B37v1 [22]; 2B37v1 vs 2B1): ~ 25%
- 7-EFC catalytic efficiency higher than for 2B1 (2B37v1 [22]; 2B37v1 vs 2B1): ~ 1.8 fold
- 7-EFC kcat higher than that for 2B1 (2B37v1 [22]; 2B37v1 vs 2B1): ~ 1.4 fold
- kcat for 7-EFC-O-deethylation greater than that of 2B1 (2B37v1 [22]; 2B37v1 vs 2B1): ~ 50%
- 7-EFC O-deethylation kcat (2B37v1 [22]; enzyme 2B37v1): 10.0 ± 0.3 min^−^1
- Km (2B37v1 [22]; read-out: 7-EFC O-deethylation KM, enzyme 2B37v1): 23.5 ± 2 µM
- 7-EFC O-deethylation kcat (2B36v1 [23]): 3.3 ± 1.0 min^−^1
- Km (2B36v1 [23]; [27]): 18.3 ± 7 µM
- 7-EFC O-deethylation kcat (2B37v2 V480L [24]): 22.3 ± 2.0 min^−^1
- Km (2B37v2 V480L [24]; [27]): 23.9 ± 3.6 µM

Compound: rat 2B1 (Rattus norvegicus; E2A/G22K/H23K/K25S/N29K/P24T/R27K)
- Km [25]: 32.4 ± 4.9 µM
- kcat [25]: 0.115 ± 0.02 s⁻¹
- kcat/Km [25]: 3500 M⁻¹ s⁻¹

Compound: COC(=O)[C@H](c1ccccc1Cl)N1CCc2sccc2C1 [clopidogrel]
- KS (human 2B6): low micromolar
- maximal increase in HSP450 content upon binding (human 2B6): 2.6%

Compound: Clc1ccccc1CN1CCc2sccc2C1 [ticlopidine]
- KS (human 2B6): low micromolar
- maximal increase in HSP450 content upon binding (human 2B6): 2.3%
